Experimental data reported in ChEMBL document CHEMBL2169833, “Solubility-driven optimization of phosphodiesterase-4 inhibitors leading to a clinical candidate” (J Med Chem, 2012).
Converted amounts (≈) assume the structure as drawn.

How the values were obtained:
[1] = biological target: 3',5'-cyclic-AMP phosphodiesterase 4A (Homo sapiens, UniProt P27815); assay: Inhibition of human PDE4A-mediated [3H]CAMP hydrolysis after 30 to 60 mins by scintillation proximity assay
How it was run: (§1)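 Enzyme was diluted in 10 mM Tris-HCl pH 7.5 with 1 mM EDTA to give 10–30% substrate hydrolysis. Substrate was [3H]-cAMP (0.1 μCi) with 1 μM cAMP. Inhibitors were tested at 10 concentrations with 1% DMSO, 30−60 min at room temperature, stopped with PDE SPA beads and counted. IC50 came from curves. Mean of ≥2 experiments in duplicate, SEM where n ≥ 3.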

[2] = biological target: 3',5'-cyclic-AMP phosphodiesterase 4D (Homo sapiens, UniProt Q08499); assay: Inhibition of human PDE4D-mediated [3H]CAMP hydrolysis after 30 to 60 mins by scintillation proximity assay; how it was run: as §1
Chain of 3',5'-cyclic-AMP phosphodiesterase 4D (Q08499 whole entry): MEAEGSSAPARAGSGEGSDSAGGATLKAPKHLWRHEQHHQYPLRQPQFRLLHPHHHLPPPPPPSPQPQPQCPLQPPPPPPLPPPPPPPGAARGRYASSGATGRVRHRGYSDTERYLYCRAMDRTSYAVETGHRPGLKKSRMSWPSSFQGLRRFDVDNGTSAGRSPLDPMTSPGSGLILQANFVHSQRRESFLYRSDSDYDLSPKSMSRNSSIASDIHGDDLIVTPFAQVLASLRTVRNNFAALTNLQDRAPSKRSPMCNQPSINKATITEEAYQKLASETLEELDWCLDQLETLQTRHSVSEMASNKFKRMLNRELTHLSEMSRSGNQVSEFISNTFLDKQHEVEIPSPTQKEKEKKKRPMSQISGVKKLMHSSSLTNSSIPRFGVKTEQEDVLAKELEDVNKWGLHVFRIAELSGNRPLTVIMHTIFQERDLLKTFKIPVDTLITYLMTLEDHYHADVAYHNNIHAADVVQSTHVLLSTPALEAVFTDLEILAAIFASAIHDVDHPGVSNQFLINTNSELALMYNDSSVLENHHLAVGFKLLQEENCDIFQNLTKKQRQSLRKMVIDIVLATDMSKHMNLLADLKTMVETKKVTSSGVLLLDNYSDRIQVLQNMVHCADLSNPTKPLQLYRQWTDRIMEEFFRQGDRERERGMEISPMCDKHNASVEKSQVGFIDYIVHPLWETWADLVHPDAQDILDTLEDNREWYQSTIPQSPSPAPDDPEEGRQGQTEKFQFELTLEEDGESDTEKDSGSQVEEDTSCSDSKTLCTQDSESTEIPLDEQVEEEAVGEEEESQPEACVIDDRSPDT

[3] = Thermodynamic aqueous solubility of the compound at pH 6.8; assay type: physicochemical; details: buffer; for solubility thermodynamic: read-out: Therm_solubility
[4] = biological target: 3',5'-cyclic-AMP phosphodiesterase 4B (Homo sapiens, UniProt Q07343); assay: Inhibition of human PDE4B-mediated [3H]CAMP hydrolysis after 30 to 60 mins by scintillation proximity assay; how it was run: as §1
Chain of 3',5'-cyclic-AMP phosphodiesterase 4B (Q07343 whole entry): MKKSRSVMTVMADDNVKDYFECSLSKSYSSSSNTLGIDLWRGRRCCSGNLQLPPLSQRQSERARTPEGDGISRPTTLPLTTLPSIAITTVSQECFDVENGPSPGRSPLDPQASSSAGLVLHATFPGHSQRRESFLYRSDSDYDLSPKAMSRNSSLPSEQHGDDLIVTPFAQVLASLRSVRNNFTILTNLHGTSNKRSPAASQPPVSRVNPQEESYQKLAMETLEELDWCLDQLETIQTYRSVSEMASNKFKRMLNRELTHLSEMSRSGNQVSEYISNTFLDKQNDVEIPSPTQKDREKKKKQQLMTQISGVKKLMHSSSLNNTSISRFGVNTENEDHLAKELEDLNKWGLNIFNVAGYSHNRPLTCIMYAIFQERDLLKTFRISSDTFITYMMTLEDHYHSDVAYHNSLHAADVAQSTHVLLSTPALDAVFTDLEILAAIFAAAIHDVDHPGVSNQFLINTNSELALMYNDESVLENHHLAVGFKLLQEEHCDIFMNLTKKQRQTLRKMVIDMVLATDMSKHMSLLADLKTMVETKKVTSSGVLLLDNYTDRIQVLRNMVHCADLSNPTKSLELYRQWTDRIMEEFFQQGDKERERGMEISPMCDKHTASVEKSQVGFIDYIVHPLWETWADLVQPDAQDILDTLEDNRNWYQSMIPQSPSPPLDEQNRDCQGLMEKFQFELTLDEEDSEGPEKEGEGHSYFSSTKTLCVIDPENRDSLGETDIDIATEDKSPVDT

Rattus norvegicus = assay: Antiinflammatory activity in po dosed ovalbumin-sensitized Brown Norway rat assessed as inhibition of ovalbumin-induced eosinophil influx into BALF administered 2 hrs prior to ovalbumin-challenge measured after 24 hrs; assay type: functional
How it was run: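 Brown Norway rats were actively sensitized and dosed orally at 0.3, 1 or 3 mg/kg, or with vehicle PEG200:saline 1:1, 2 h before inhaled ovalbumin challenge. Saline-challenged rats served as controls. Eosinophils were counted in BAL fluid 24 h after challenge. Mean ± SEM, 5−10 animals per group. ED50 was estimated.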

[5] = Volume of distribution at steady state in rat at 1.05 umol/kg, iv; assay type: ADME, organism-based; details: in vivo, read-out: Vdss
How it was run: (§2)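 Rat PK after iv and po dosing, some compounds given as the potassium or sodium salt. Vehicle was PBS or 25/75 PEG200/PBS. Dose matched formulation strength: iv 1.05, 2.1 or 4.2 μmol/kg; po 2.1 or 4.2 μmol/kg. For some compounds iv and po used the same dose (2.1 or 4.2 μmol/kg).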

[6] = AUC total in rat at 2.1 umol/kg, po; assay type: ADME, organism-based, Plasma; details: plasma, 2.1 umol/kg; how it was run: as §2
[7] = Half life in rat at 2.1 umol/kg, po; assay type: ADME, organism-based; details: in vivo; how it was run: as §2
[8] = Cmax in rat at 2.1 umol/kg, po; assay type: ADME, organism-based; design: dose 2.1 umol/kg, route oral; details: in vivo; how it was run: as §2
[9] = Tmax in rat at 2.1 umol/kg, po; assay type: ADME, organism-based; details: in vivo; how it was run: as §2
[10] = Clearance in rat at 1.05 umol/kg, iv; assay type: ADME, organism-based; details: in vivo; how it was run: as §2
[11] = Oral bioavailability in rat at 2.1 umol/kg; assay type: ADME, organism-based; details: in vivo, 2.1 umol/kg; how it was run: as §2
Phosphodiesterase 4 = Phosphodiesterase 4 (Homo sapiens, UniProt P27815+Q08499+Q07343+Q08493); assay: Inhibition of PDE4 in human PBMC assessed as inhibition of LPS-induced TNFalpha production incubated for 10 mins prior to LPS-challenge measured after 20 hrs by sandwich ELISA
How it was run: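 Human PBMC were isolated from normal donors by Ficoll−Hypaque and grown at 1 × 10⁶ cells/mL in RPMI1640 with 10% FCS. Compound was preincubated 10 min, then LPS added (10 ng/mL, stock added). Cells were incubated 20 h at 37 °C in 5% CO₂. Supernatant TNF-α was measured by sandwich ELISA at OD405 (sensitivity ~10 pg/mL). IC50 came from inhibition curves.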

Mustela putorius furo = assay: Toxicity in ferret assessed as emesis at 0.075 to 4.8 mg/kg, po after 4 hrs; assay type: organism-based; design: dose 0.075-4.8 mg/kg, route oral; details: in vivo
Mus musculus = assay: Antiinflammatory activity in po dosed BALB/c mouse assessed as inhibition of LPS-induced neutrophil influx into BALF administered 1 hr prior to LPS-challenge measured after 3 hrs; assay type: functional
How it was run: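 Mice were given vehicle (PEG200:saline 1:1) or compound orally at 1−30 mg/kg, 1 h before LPS challenge. The control group got vehicle with PBS challenge. Animals were killed 3 h after challenge. Pooled from two experiments, 6−15 mice per group. Mann−Whitney test versus vehicle/LPS animals.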

[12] = Oral bioavailability in rat at 4.2 umol/kg; assay type: ADME, organism-based; details: in vivo, 4.2 umol/kg; how it was run: as §2
[13] = Half life in ferret at 3.42 umol/kg, ig; assay type: ADME, organism-based, Mustela putorius furo; details: in vivo, po
How it was run: (§3)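 Ferret PK after intragastric dosing as a solution in PEG200/saline (50/50, v/v) at 3.42 μmol/kg, with one compound at 2.98 μmol/kg. Plasma levels were measured. Detection limits were 0.5 μM for roflumilast and <0.02 μM for its N-oxide metabolite.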

[14] = Cmax in ferret at 3.42 umol/kg, ig; assay type: ADME, organism-based, Mustela putorius furo; design: dose 3.42 umol/kg, route intragastric; details: in vivo, po; how it was run: as §3
[15] = AUC total in ferret at 3.42 umol/kg, ig; assay type: ADME, organism-based, Mustela putorius furo; details: plasma, po; how it was run: as §3
[16] = Tmax in ferret at 3.42 umol/kg, ig; assay type: ADME, organism-based, Mustela putorius furo; details: in vivo, po; how it was run: as §3

Chain of 3',5'-cyclic-AMP phosphodiesterase 4A (P27815 whole entry): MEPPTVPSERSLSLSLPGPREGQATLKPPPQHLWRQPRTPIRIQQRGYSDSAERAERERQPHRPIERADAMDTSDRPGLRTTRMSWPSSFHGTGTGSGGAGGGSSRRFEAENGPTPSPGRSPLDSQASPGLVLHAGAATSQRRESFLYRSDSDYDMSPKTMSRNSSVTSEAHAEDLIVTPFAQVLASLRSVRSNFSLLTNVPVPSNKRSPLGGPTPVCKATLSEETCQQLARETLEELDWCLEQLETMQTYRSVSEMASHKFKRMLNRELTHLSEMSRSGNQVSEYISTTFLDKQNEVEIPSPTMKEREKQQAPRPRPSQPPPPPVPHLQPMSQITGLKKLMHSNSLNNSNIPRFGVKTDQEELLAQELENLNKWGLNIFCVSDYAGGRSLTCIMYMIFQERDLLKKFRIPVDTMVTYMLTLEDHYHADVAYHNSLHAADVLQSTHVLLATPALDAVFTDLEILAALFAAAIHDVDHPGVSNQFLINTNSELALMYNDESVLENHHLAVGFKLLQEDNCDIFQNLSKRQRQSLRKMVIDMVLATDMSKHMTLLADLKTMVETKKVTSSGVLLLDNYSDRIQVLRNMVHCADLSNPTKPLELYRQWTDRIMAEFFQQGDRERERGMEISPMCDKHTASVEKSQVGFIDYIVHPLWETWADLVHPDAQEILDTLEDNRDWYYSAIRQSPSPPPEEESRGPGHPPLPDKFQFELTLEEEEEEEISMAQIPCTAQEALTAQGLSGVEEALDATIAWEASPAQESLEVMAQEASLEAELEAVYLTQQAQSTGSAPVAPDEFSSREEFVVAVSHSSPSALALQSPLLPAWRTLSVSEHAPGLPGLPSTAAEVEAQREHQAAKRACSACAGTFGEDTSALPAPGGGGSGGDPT

Structure (SMILES)	IC50 [1]	IC50 [2]	solubility thermodynamic [3]	IC50 [4]	IC50 (Phosphodiesterase 4)	Therm_solubility [3]	other results
CSc1cccc(-c2nc(N3CCC(C(=O)O)CC3)cc3cccnc23)c1	587 nM	51 nM	378 µg/mL (≈ 996 µM)	1330 nM			
O=C(O)[C@H]1CC[C@H](c2cc3cccnc3c(-c3cccc(OC(F)(F)F)c3)n2)CC1							inhibition (Rattus norvegicus): Dose-dependent effect
O=C([O-])[C@H]1CC[C@H](c2cc3cccnc3c(-c3cccc(OC(F)(F)F)c3)n2)CC1.[K+]							Vd [5]: 0.36 L/kg; AUC [6]: 84 µM·h; half-life [7]: 29 h; Cmax [8]: 3.6 µM; Tmax [9]: 7.42 h; clearance [10]: 0.65 mL/min/kg; bioavailability [11]: 107%
O=C(O)C1CCN(c2cc3cccnc3c(-c3cccc(OC(F)(F)F)c3)n2)CC1	371 nM	30 nM	1950 µg/mL (≈ 4670 µM)	225 nM			
O=C(O)C1CCN(c2cc3cccnc3c(-c3cccc(F)c3)n2)CC1	587 nM	51 nM	> 4000 µg/mL	1330 nM	769 nM		
O=C(Nc1c(Cl)cncc1Cl)c1ccc(OC(F)F)c(OCC2CC2)c1 [ROFLUMILAST]							Activity (Mustela putorius furo): Toxic; ED50 (Rattus norvegicus): 0.74 mg/kg; ED50 (Mus musculus): 12.4 mg/kg
CSc1cccc(-c2nc([C@H]3CC[C@H](C(=O)O)CC3)cc3cccnc23)c1	27 nM	6 nM	1100 µg/mL (≈ 2910 µM)	17 nM	19 nM		
COc1cccc(-c2nc([C@H]3CC[C@H](C(=O)O)CC3)cc3cccnc23)c1	242 nM	64 nM		156 nM	151 nM	150 µg/mL	
N#Cc1cccc(-c2nc([C@H]3CC[C@H](C(=O)O)CC3)cc3cccnc23)c1	160 nM	41 nM		93 nM	53 nM	430 µg/mL	bioavailability [12]: 92%
O=C(O)[C@H]1CC[C@H](c2cc3cccnc3c(-c3cccc(F)c3)n2)CC1	123 nM	32 nM		34 nM	126 nM	920 µg/mL	half-life [13]: 3.2 h; Activity (Mustela putorius furo): Non-toxic; ED50 (Rattus norvegicus): 1.2 mg/kg; Cmax [14]: 12.3 µM; AUC [15]: 59.3 µM·h; Tmax [16]: 1.5 h; ED50 (Mus musculus): 11.2 mg/kg
